Screening results from PubChem.
Shown are actives, neighbours in structure and some others; about 4.5% of the full set was active somewhere.
CHO parental Ca: counter-screen for OX1R antagonists: effect in parental CHO cells; actives 0.63% (n = 330,000); inhibition, % at 5.6 µM; parental CHO-K1, ATP-induced calcium, Fluo-8 fluorescence; AID 463079;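 active = inhibition above that plate's mean sample inhibition plus 3 SD, cut at about 26% in these data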;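 also: 0% = ATP-challenged DMSO wells and 100% = DMSO wells without ATP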
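Assay system: parental CHO cells; Read-out basis: percent inhibition of ATP-evoked calcium rise, normalized to controls; Benchmarks: ATP and no-ATP DMSO wells; Compound dosing: single nominal dose of 5.6 µM per compound; Signal: Fluo-8 calcium dye fluorescence; Also added: ATP as calcium-mobilizing challenge; Repeats: singlicate.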
TAAR1 ag: agonists of human TAAR1; actives 0.99% (n = 360,000); AID 624467; activation, % at 3 µM; CHO RD-HGA16 TAAR1, Fluo-8 calcium fluorescence; vehicle wells 0%, saturating PEA agonist 100%;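 active = activation above the mean activation of all test compounds in the run plus 3 SD, cut at about 38% in these data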
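Signal – calcium-sensitive Fluo-8 signal, excitation 470-495, emission 515-575 nm · System – RD-HGA16 (CHO) cells co-expressing Gα16 and hTAAR1 · Incubation – 17-24 h seeding, 75 min 37 °C dye, 30 min RT · Compound dosing – 3 µM single concentration · Repeats – no replicates (n 1)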
TAAR1 antagonist: antagonists of human TAAR1. CHO RD-HGA16 TAAR1, Fluo-8 calcium fluorescence, antagonist. inhibition, % at 3 µM. actives 1.5% (n = 360,000). AID 624466;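 active = inhibition above a per-plate cutoff, the mean inhibition of test compounds on that plate plus 3 SD, cut at about 49% in these data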;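 also: 0% = DMSO plus EC80 beta-PEA response and 100% = DMSO alone without agonist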
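Assay system: CHO-derived RD-HGA16 cells stably expressing human TAAR1 plus Gα16. Timing: 140 s kinetic read after compound, 140 s after agonist. Technique: kinetic Fluo-8 calcium fluorescence measurement. Measure: % inhibition of agonist calcium response.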
OX1R antag-1: blocks the human orexin 1 receptor; AID 434989; O43613; inhibition, % at 5 µM; actives 0.43% (n = 330,000); CHO/OX1R cells, Fluo-8 calcium fluorescence, orexin A;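 active = inhibition above its plate's threshold, mean inhibition of all tested compounds on the plate plus 3 SD, cut at about 37% in these data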;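 also: 0% = orexin A challenge wells and 100% = SB-334867-A antagonist wells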
Target sequence (O43613 whole entry, looked up): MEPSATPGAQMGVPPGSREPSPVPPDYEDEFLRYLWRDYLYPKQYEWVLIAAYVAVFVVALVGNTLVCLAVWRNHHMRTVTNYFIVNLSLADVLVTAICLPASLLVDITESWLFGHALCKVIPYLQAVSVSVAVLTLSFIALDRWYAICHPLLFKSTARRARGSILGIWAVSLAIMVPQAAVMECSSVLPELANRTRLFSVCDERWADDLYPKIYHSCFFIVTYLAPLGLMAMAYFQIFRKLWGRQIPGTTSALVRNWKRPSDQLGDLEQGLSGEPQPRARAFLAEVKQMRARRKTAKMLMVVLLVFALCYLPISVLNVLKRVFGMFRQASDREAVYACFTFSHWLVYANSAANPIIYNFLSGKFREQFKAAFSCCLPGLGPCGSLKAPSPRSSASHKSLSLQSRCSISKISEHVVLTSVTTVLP
GPR7 antag: human neuropeptides B/W receptor 1 antagonism; P48145; GPR7-expressing cells, fluorescence antagonist assay; inhibition, % at 4.4 µM; actives 1.1% (n = 290,000); in the data active = inhibition above about 16%, passing the limit was not always enough;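 also: cells stimulated with the agonist NPW; 0% = agonist with vehicle and 100% = vehicle without agonist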
Target sequence (P48145 whole entry, looked up): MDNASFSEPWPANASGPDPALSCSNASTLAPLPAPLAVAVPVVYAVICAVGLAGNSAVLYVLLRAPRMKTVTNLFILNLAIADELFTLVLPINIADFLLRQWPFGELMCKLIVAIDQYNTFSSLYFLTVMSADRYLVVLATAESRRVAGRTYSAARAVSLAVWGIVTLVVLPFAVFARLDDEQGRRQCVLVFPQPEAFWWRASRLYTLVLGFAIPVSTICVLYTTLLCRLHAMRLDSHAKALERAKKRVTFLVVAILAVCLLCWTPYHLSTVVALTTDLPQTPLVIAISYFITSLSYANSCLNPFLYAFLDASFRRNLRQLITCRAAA
OX1R antag-2: blocks the human orexin 1 receptor. OX1R-expressing cells, FRET antagonist read-out. inhibition, % at 6.6 µM. actives 1.8% (n = 330,000). AID 485270; in the data active = inhibition mostly above about 38%, no sharp cut-off; inactive = mostly below about 40%;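 also: 0% = agonist challenge alone and 100% = reference antagonist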
OX1R Ca confirm: confirmation of human orexin 1 receptor antagonists. shares compounds with OX1R antag-1. inhibition, % at 5 µM. actives 38% (n = 1,100). CHO/OX1R cells, orexin A calcium Fluo-8 fluorescence; in the data active = inhibition above about 29%;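 also: 0% = agonist challenge alone and 100% = reference antagonist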
CHO Ca counter: counter-screen for OX1R antagonists: effect in parental CHO cells; actives 9.3% (n = 1,100); shares compounds with OX1R antag-1; inhibition, % at 5.6 µM; parental CHO-K1, ATP-induced calcium, Fluo-8 fluorescence;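 active = inhibition above a per-plate limit, the mean inhibition of that plate's test compounds plus 3 SD, cut at about 25% in these data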;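 also: 0% = ATP challenge with DMSO and 100% = DMSO without ATP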
OX1R HTRF confirm: OX1R (human) antagonism, HTRF confirmed; shares compounds with OX1R antag-2; OX1R-expressing cells, HTRF antagonist assay; inhibition, % at 6.6 µM; actives 49% (n = 1,800); AID 492964; in the data active = inhibition above about 55%;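 also: CHO cells expressing OX1R stimulated with orexin A at about EC80; 0% = agonist challenge alone and 100% = reference antagonist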
CHO-K1 HTRF: counter-screen: parental CHO-K1 HTRF response; inhibition, % at 6.6 µM; actives 48% (n = 1,800); shares compounds with OX1R antag-2; parental CHO-K1 cells, HTRF counterscreen; in the data active = inhibition above about 17%;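 also: 0% = agonist challenge with vehicle and 100% = vehicle alone without agonist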
Active calls of the source: *; . = not tested or not shown.

SMILES	CHO parental Ca	TAAR1 ag	TAAR1 antagonist	OX1R antag-1	GPR7 antag	OX1R antag-2	OX1R Ca confirm	CHO Ca counter	OX1R HTRF confirm	CHO-K1 HTRF
NNC(=O)c1cc2sccc2s1	-27.1	3.2	6.2	91.1*	-6.8	86.8*	1.4	17.8	21.6	3.5
CC1CCC(C(C)C)C(OC(=O)CSc2nc(N)cc(=O)[nH]2)C1 (stereo unspecified)	-20.6	6.1	-6.5	-18.8	-0.9	5.2	.	.	.	.
Cc1ccc2cc(C)c3nnc(SCC(=O)Nc4nc5c(s4)CCCC5)n3c2c1C	-19.6	5.8	-16.3	34.4	-3.6	84.3*	40.9*	-10.4	74.8*	-0.4
O=c1c2ccccc2oc2cc(-c3ccc4[nH]ccc4c3)ccc12	-5.2	14.3	20.7	67.3*	.	87.9*	75.7*	2.7	87.5*	5.1
CCc1ccc(S(=O)(=O)/N=C2\C=C(NS(=O)(=O)c3ccccc3)C(=O)c3ccccc32)cc1	.	-3.4	-10.5	.	-7.6	.	.	.	.	.
COc1ccc(NC(=O)C2(C)CCN2Cc2ccc3ccccc3c2)cc1OC (stereo unspecified)	.	3.1	1.9	.	.	.	.	.	.	.
CCn1c2ccccc2c2cc(NC(=O)CSc3nnc(-c4cccc(OC)c4)n3N)ccc21	-18.1	13.8	10.4	47.0*	-11.5	92.8*	47.2*	-15.0	90.8*	12.1
C=CCC1NS(=O)(=O)OC(CCc2ccccc2)C1O (stereo unspecified)	-15.0	0.1	3.3	-10.0	-7.3	12.1	.	.	.	.
C=CCn1c(SCc2ccccc2C#N)nnc1-c1cc(Br)ccc1O	17.5	19.5	31.9	53.1*	1.0	52.8*	10.6	22.9	31.1	-1.6
Cc1onc(-c2ccccc2)c1C(=O)NNC(=S)NC(=O)c1ccc(Br)cc1	-2.2	0.7	-9.8	-11.9	-7.8	6.0	.	.	.	.
COC(=O)C1=C(C)N(Cc2ccc(C(F)(F)F)cc2)C(=NCc2ccccc2C(F)(F)F)NC1c1cccc(Cl)c1 (stereo unspecified)	.	2.2	-15.1	.	.	.	.	.	.	.
O=C(Nc1ccc(F)cc1)C1CCCN1S(=O)(=O)c1ccc(Br)cc1 (stereo unspecified)	-18.8	-2.0	-6.8	32.0	-14.2	81.4*	37.5*	-10.2	88.6*	-3.7
O=C(CCc1c[nH]c2ccccc12)N[C@@H](Cc1c[nH]c2ccc(O)cc12)C(=O)O	-17.6	-0.6	5.1	13.2	5.3	3.0	.	.	.	.
Cc1cc(C)nc(NC(=O)/C=C/c2ccc(Cl)cc2Cl)c1	-22.1	3.3	37.4	42.7	-7.2	91.9*	-4.7	-5.2	63.2*	2.7
S=c1[nH]nc(-c2cc(-c3ccccc3)n[nH]2)n1/N=C/c1cccs1	-9.2	-0.1	-17.2	53.2*	-11.6	88.3*	26.9	3.0	61.9*	4.3
COc1cccc2sc3cc(C#CC4(O)CCCCC4)ccc3c(=O)c12	-4.3	21.2	39.3	87.0*	.	80.5*	54.6*	-13.1	86.7*	15.1
OC(c1ccccc1)(c1ccccc1)C1CCN(CCCOc2cccc(C(F)(F)F)c2)CC1	.	31.9	35.8	.	.	.	.	.	.	.
COc1cc(OC)c(-c2nc3ccccc3s2)cc1OC	-9.6	-2.9	-11.4	53.8*	-14.0	94.5*	35.9*	-5.9	92.5*	9.9
O=C(Nc1ncc([N+](=O)[O-])s1)C1CC(=O)N(c2ccc(F)cc2)C1 (stereo unspecified)	15.7	15.3	13.6	-17.4	0.5	25.8	.	.	.	.
COc1ccc2ccn(S(=O)(=O)c3ccccc3)c2c1	-19.7	13.0	-12.1	-9.7	-15.5	14.2	.	.	.	.
O=C(O)CN1C(=O)/C(=C/c2cccc(Cl)c2)Oc2ccccc21	-8.2	1.8	-20.6	32.1	-9.2	77.4*	13.4	-2.7	66.2*	10.8
COC(=O)c1ccccc1NC(=O)c1sc(=S)n(C)c1N	18.2	5.7	6.3	77.8*	-1.8	93.3*	97.4*	-10.7	94.4*	1.4
Cc1cc(CNC(=O)COc2cc(F)ccc2[N+](=O)[O-])c2ccccc2n1	-0.8	6.0	-6.3	34.9	-13.4	104.5*	10.7	4.1	33.9	9.1
O=C(/C=C/c1ccccc1)NNC(=O)c1cccs1	2.5	0.3	0.1	-6.5	-3.1	17.0	.	.	.	.
Cc1cc(-c2ccc([N+](=O)[O-])cc2)cc(C)n1	.	-0.8	-6.8	.	.	.	.	.	.	.
SMILES	CHO parental Ca	TAAR1 ag	TAAR1 antagonist	OX1R antag-1	GPR7 antag	OX1R antag-2	OX1R Ca confirm	CHO Ca counter	OX1R HTRF confirm	CHO-K1 HTRF
Cn1cc(/C=C(\C#N)C(=O)Nc2ccccc2O)c2ccccc21	-8.3	.	.	56.7*	-2.1	67.8*	56.7*	9.6	89.4*	11.3
COc1ccc2cc(C(=O)/C=C/c3cc(OC)c(O)c(OC)c3)ccc2c1	-14.8	21.1	23.2	35.5	-5.3	62.1*	49.1*	-0.9	74.5*	-9.1
Cc1ccc(/C=N/NC(=O)c2cccs2)cc1[N+](=O)[O-]	-25.2	3.4	18.7	29.9	3.8	109.3*	15.0	2.6	92.0*	15.2
CSc1ncccc1C(=O)OCC(=O)NC(C)CCc1ccccc1 (stereo unspecified)	-22.7	8.6	-6.5	-16.3	.	11.2	.	.	.	.
COCC(=O)N1C[C@H](C)[C@H](OC)CN(C)C(=O)c2cc(NC(=O)Nc3cccc(F)c3)ccc2OC[C@@H]1C	.	1.2	-15.9	.	.	.	.	.	.	.
O=C(Nc1nccs1)C1CCCN1S(=O)(=O)c1ccc(F)cc1 (stereo unspecified)	-20.1	9.7	4.4	43.9*	1.9	74.7*	7.6	-4.9	31.2	-4.8
CCOc1ccccc1-c1nc(-c2ccc(NC(=O)c3ccc(Br)o3)cc2)no1	-3.5	2.7	17.1	35.4	-15.3	68.6*	16.5	-3.2	78.7*	18.3*
COc1c(C)cc(Br)cc1C(=O)Nc1ccc(Cc2ccncc2)cc1	17.8	-0.5	21.6	31.0	2.9	40.8	-8.6	-4.9	.	.
COc1ccc([N+](=O)[O-])c2c(=O)ccoc12	-7.8	0.3	1.2	-10.7	-2.5	29.5	.	.	.	.
Cc1cnc(NC(=O)c2cc3c(C)nn(-c4ccccc4)c3s2)s1	-26.8	3.7	8.8	76.7*	7.7	55.8*	72.8*	-7.9	92.5*	11.7
